Hits are enriched below; roughly 12% of the tested compounds scored in any of these assays.
Lmaj promast – Leishmania major promastigote growth inhibition, primary screen; inhibition, % at 10 µM; hit rate 9% among 200,000; Leishmania major promastigotes, resazurin fluorescence viability; AID 1063, 2008; in the data active = inhibition above about 50%;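 also: promastigotes grown with compound for 44 hours at 28 °C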
WT yeast gro inh – growth inhibition of WT strain, primary screen, mitochondrial fusion inhibitor project, WT and mutant strains, chemical genetic | mitochondrial fusion phenotypic screen | inhibition, % at 10 µM | hit rate 2.1% among 190,000 | AID 1362, 2008; in the data active = inhibition above about 58%; tested in S. cerevisiae
Diaphorase inh – diaphorase inhibitors and chemical oxidizers, primary screen, counter-screen for diaphorase-coupled primary assays, biochemical, uHTS, resorufin fluorescence; diaphorase resazurin-to-resorufin fluorescence, NADH, 16 min; bacterial (C. kluyveri) enzyme, not human; inhibition, % at 20 µM; hit rate 0.69% among 190,000; AID 1217, 2008;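 active = primary screen inhibition at 20 µM above a set limit, cut at about 50% in these data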;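 also: plate controls were DMSO with full reaction for no effect and wells lacking NADH for full effect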
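System: Bacterial diaphorase enzyme (C. kluyveri) | Incubation: 16-min room-temperature incubation before reading | Benchmarks: No-NADH positive control and DMSO neutral control | Measured by: Resorufin fluorescence 544/590 nm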
Diaph act CS – compounds boosting diaphorase resazurin reduction – biochemical, uHTS, resorufin fluorescence, counter-screen for diaphorase-coupled primary assays, primary screen. activation factor at 20 µM. Diaphorase/resazurin coupled assay, 16 min; hits give high values; 1 = vehicle wells, 0 = NADH-free wells. hit rate 0.005% among 190,000;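 active = diaphorase activity raised at least twofold by the compound at 20 µM; inactive = activation factor below 2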
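Material: purified diaphorase enzyme from Clostridium kluyveri / Medium: HEPES pH 7.4 buffer with MgCl2 and Tween 20 / Schedule: enzyme reaction of 16 min at room temperature / Measured by: resorufin fluorescence, excitation 544 nm, emission 590 nm / Evaluation: rise in resorufin formation, marking diaphorase activation or chemical reduction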
Cl transport mod – KCC2 cotransporter modulators, thallium flux, primary screen, cell-based, HEK293 KCC2, FluoZin-2 fluorescence, MLSMR; hit rate 2.2% among 190,000; KCC2 cells, thallium flux FluoZin-2 fluorescence; B-score of Tl+ flux slope (higher = more flux/activation; lower = inhibition) at 10 µM;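 active = thallium flux slope and its plate-corrected score both differing from the plate sample mean at a set confidence after two filtering rounds, in either direction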;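 also: slope of fluorescence scaled to starting intensity during 10 to 20 s after thallium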
ROMK mod – ROMK potassium channel modulators, primary screen, cell-based, thallium flux, MLSMR library | B-score at 10 µM | hit rate 2% among 130,000 | Tet-inducible ROMK, thallium flux fluorescence; actives lie on both sides | ATP-sensitive inward rectifier potassium channel 1 (Homo sapiens), P48048;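 active = signal ratio slope over the read window, or its plate-corrected B-score, at least 3 SD from the plate mean, either direction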;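 also: B-score of the F/F0 ratio slope over 7 to 12 s after thallium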
Target sequence (P48048 whole entry, looked up): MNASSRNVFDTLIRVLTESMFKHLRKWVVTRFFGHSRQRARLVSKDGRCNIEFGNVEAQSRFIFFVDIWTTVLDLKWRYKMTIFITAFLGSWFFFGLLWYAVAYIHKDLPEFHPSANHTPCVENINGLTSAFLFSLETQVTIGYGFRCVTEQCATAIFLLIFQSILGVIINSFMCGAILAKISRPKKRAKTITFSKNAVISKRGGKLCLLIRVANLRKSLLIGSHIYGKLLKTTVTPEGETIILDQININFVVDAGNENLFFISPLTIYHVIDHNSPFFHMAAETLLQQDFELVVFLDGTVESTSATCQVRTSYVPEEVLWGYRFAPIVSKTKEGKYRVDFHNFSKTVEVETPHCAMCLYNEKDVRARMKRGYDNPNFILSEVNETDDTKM
* = called active by the depositor; · = no result given.

SMILES	Lmaj promast	WT yeast gro inh	Diaphorase inh	Diaph act CS	Cl transport mod	ROMK mod
Nc1c(C(=O)Nc2nccs2)sc2nc(-c3cccs3)cc(C(F)(F)F)c12	0.2	-30.9	10.4	0.9	0.457	-2.22
O=C(COc1ccc(Br)cc1Br)NC(=S)N1CCCc2ccccc21	-6.8	11.0	16.5	0.8	10.5*	1.1
Cc1nn(C)c(Oc2cccc(C(F)(F)F)c2)c1C=O	-10.3	1.8	5.9	0.9	·	0.00323
c1coc(CNc2nc(N3CCCCC3)nc3ccccc23)c1	96.2*	-5.5	0.7	1	-0.466	-1.92
N#CC1=C(N)OC2=C(CC/C2=C\c2ccccc2Cl)C1c1ccccc1Cl (stereo not given)	73.0*	-11.9	18.1	0.8	0.605	·
CC(C)(C)c1cnnn1-c1cccc([N+](=O)[O-])c1	-3.3	1.8	3.7	1	0.548	-0.175
COc1cc(CNC(C)c2ccccc2)cc(Cl)c1OCC(=O)Nc1ccccc1 (stereo not given)	33.2	29.4	6.5	0.9	0.117	0.303
CCn1c2ccccc2c2cc(NC(=O)COC(=O)c3cccc(S(=O)(=O)NC)c3)ccc21	65.6*	-22.6	15.3	0.8	-0.872	-0.829
CCNC(=S)N1CCN(C(c2ccccc2)c2ccccc2)CC1	0.4	51.0	-2.3	1	0.113	·
Cc1c(Br)c(C(F)(F)F)nn1CC(=O)NCCCn1ccnc1	-6.5	-13.0	17.5	0.8	0.351	-0.132
CCO[C@@H]1OC(C(=O)Nc2ccccc2)=C[C@H](c2ccc(C(F)(F)F)cc2)[C@H]1CCCO	21.2	-12.8	42.2	0.6	0.102	·
Cc1cccc(C2CC(c3ccc(F)cc3)Nc3nc(N)nn32)c1 (stereo not given)	93.2*	8.6	22.6	0.8	1.19	·
CCOC(=O)N1CCN(c2cc(NCCC(=O)O)c3c4c(onc24)-c2ccccc2C3=O)CC1	3.4	34.8	56.7*	0.4	-2.78	·
CCN(CC(=O)Nc1ccccc1OC)CC(=O)Nc1ccccc1-c1ccccc1	19.6	16.3	24.3	0.8	-0.0267	2.37
Cc1ccc(NC(=O)NCC2CCN(Cc3cccc(Cl)c3)CC2)c(Cl)c1	84.4*	52.3	-6.0	1.1	0.253	-1.31
Cc1ccc(C)c(Sc2ccc(NC(=O)CCl)cc2)c1	100.2*	68.8*	24.0	0.8	0.102	·
CC(NC(=O)c1ccco1)C(=O)OCC(=O)c1ccc(Cl)s1 (stereo not given)	0.1	1.5	3.0	1	-2.16	0.274
CNCC(=O)N1CCN(c2ncc(C(F)(F)F)cc2Cl)CC1	71.1*	7.8	4.6	1	0.841	-0.674
COc1ccc(N2Nc3n[nH]c(N)c3N2)cc1	-2.1	-4.1	1.7	1	-0.345	·
Cc1csc(NC(=O)c2cc3c(C)nn(Cc4ccccc4Cl)c3s2)n1	95.9*	33.4	15.9	0.8	-0.0409	·
COc1ccc(OC)c2[nH]c(=O)c(CCNC(=O)C3CCCCC3)cc12	6.2	8.2	17.6	0.8	0.503	·
Cc1c(NS(=O)(=O)c2ccc(N(C)C3CCCCC3)c([N+](=O)[O-])c2)c(=O)n(-c2ccccc2)n1C	50.5*	12.5	8.8	0.9	-2.59	·
COc1ccc(/C=C/C(=O)Nc2ccncc2)cc1OC	2.5	-0.5	·	·	-0.476	1.51
O=C(NCCCn1ccnc1)c1ccc(N2CCCCCC2)c([N+](=O)[O-])c1	90.3*	-12.1	6.7	0.9	-0.112	-1.7
CN1[C@@H](CC(=O)c2ccccc2)CCC[C@H]1C[C@H](O)c1ccccc1	88.5*	-3.7	1.5	1	0.488	·
SMILES	Lmaj promast	WT yeast gro inh	Diaphorase inh	Diaph act CS	Cl transport mod	ROMK mod
O=C(O)/C=C/c1nc(-c2ccccc2)n2ccccc12	1.6	5.1	14.7	0.9	0.271	·
Cc1cc(C(F)(F)F)n2nc(-c3cnn(C)c3C(F)(F)F)c(Br)c2n1	-6.4	5.3	-0.6	1	-0.9	-0.513
NNC(=O)C1CCCN1S(=O)(=O)c1ccc(Cl)cc1 (stereo not given)	11.2	-9.5	-2.5	1	0.495	-0.661
Cc1c(C(=O)N2CCC(C)CC2)sc2ncnc(N(C)c3ccccc3)c12	12.9	87.9*	11.9	0.9	-0.84	·
COc1ccc(N=C2SC(CC(=O)Nc3ccccc3)C(=O)N2CC2CCCO2)cc1 (stereo not given)	63.4*	-5.5	29.7	0.7	·	-0.716
CCOC(=O)CCSc1cc(C)c2ccccc2n1	-1.9	4.5	18.9	0.8	-0.5	-0.0653
c1ccc(COc2ccc(CNCc3cccnc3)cc2)cc1	99.0*	44.3	-4.1	1	-0.102	0.295
Cn1c(CN2CCCC2)nc2cc(NC(=O)c3ccc(Cl)cc3)ccc21	2.5	2.3	-13.4	1.1	-0.933	-0.652
CC(OC(=O)C1CCN(S(=O)(=O)c2ccc(Cl)cc2)CC1)C(=O)N1CCc2ccccc21 (stereo not given)	97.8*	7.7	0.0	1	·	·
Cc1[nH]c2ccccc2c1C(=O)COC(=O)c1cccc(S(=O)(=O)N2CCCCC2)c1	31.7	23.9	23.3	0.8	0.776	0.0896
Clc1nc2c(-c3ccccc3)nnn2c2ccccc12	·	·	·	·	0.0535	-0.949
COCCN(C(=S)Nc1cc(C)ccc1C)C(C)c1cccnc1 (stereo not given)	95.3*	-5.1	7.5	0.9	-0.882	0.424
Nc1nc(SCC(=O)Nc2ccc3c(c2)CCC3)n[nH]1	-3.5	-15.9	1.6	1	0.254	-0.847
CCN1CCN(c2nc(Nc3ccc(C)c(C)c3)nc(N)c2[N+](=O)[O-])CC1	4.1	-8.3	16.7	0.8	0.25	·
O=C(NCC1(N2CCOCC2)CCCCC1)c1cccc(S(=O)(=O)N2CCc3ccccc3C2)c1	63.7*	0.2	11.6	0.9	-0.091	-0.252
Cc1ccc(-n2cc(CNCCn3nc(C)cc3C)c(-c3ccc(F)cc3)n2)cc1	62.9*	73.5	3.3	1	0.267	-1.76
Cc1cc(C)cc(OCC(=O)OCc2nnc(-c3ccccc3)o2)c1	-7.6	4.6	10.6	0.9	-0.0844	0.542
CCNCc1ccc(OCc2cccs2)c(OCC)c1	53.8*	-3.8	2.7	1	-0.643	-0.0246
COc1ccccc1CN1CCSCC1	62.8*	-7.5	5.1	0.9	0.615	-0.0267
O=C(CN1C(=O)NC2(CCCCCCC2)C1=O)NCc1ccc2c(c1)OCO2	21.9	13.9	12.3	0.9	-0.0854	0.569
O=S(=O)(NC1CCN(Cc2ccccc2)CC1)c1cccc2cccnc12	66.7*	-4.7	6.3	0.9	-0.155	·

Source: PubChem BioAssay (several laboratories)
